Laboratory results reported in ChEMBL document CHEMBL1157506, “Synthesis and pharmacological characterization of chiral pyrrolidinylfuran derivatives: the discovery of new functionally selective muscarinic agonists” (J Med Chem, 2008).

Experiments:
[1] = target: T1, Muscarinic acetylcholine receptor M1 (Homo sapiens, UniProt P11229); test: Displacement of [3H]NMS from human muscarinic M1 receptor expressed in CHO cells by liquid scintillation counter; format: cell-based
T1 sequence (P11229 whole entry): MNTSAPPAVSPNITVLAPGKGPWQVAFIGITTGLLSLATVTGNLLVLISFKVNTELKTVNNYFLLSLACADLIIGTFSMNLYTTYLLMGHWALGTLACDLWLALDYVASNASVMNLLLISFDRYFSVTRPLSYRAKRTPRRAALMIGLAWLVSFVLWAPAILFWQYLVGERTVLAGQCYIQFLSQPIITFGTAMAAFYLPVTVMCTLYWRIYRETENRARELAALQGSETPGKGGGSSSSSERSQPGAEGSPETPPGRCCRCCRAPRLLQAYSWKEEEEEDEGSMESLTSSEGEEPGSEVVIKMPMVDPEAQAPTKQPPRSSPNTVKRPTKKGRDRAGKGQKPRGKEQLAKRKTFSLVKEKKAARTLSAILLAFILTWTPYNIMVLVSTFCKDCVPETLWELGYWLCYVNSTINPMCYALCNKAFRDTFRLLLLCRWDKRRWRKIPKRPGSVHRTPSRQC

[2] = target: T2, Muscarinic acetylcholine receptor M2 (Homo sapiens, UniProt P08172); test: Displacement of [3H]NMS from human muscarinic M2 receptor expressed in CHO cells by liquid scintillation counter; format: cell-based
T2 sequence (P08172 whole entry): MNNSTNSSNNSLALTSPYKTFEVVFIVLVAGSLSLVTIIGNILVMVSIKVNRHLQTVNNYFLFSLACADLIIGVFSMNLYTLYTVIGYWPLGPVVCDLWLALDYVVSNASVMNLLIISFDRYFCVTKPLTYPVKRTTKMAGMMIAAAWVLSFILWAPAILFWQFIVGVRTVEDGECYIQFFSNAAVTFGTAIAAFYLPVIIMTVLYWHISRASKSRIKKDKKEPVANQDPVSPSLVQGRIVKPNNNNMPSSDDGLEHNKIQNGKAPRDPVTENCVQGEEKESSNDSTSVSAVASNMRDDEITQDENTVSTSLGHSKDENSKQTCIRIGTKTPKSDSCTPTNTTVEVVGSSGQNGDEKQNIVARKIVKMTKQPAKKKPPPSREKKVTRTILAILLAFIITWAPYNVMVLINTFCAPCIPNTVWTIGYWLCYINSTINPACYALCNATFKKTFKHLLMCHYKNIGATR
Outline: (§1)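 Membrane protein was 70 µg/mL for hm2, 50 µg/mL for hm4 and 25 µg/mL for hm5. Incubation was 120 min at room temperature in 25 mM sodium phosphate with 5 mM MgCl2, pH 7.4. GF/C filtration and scintillation counting followed; duplicates.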

[3] = target: T3, Muscarinic acetylcholine receptor M5 (Homo sapiens, UniProt P08912); test: Displacement of [3H]NMS from human muscarinic M5 receptor expressed in CHO cells by liquid scintillation counter; format: cell-based; outline: as §1
T3 sequence (P08912 whole entry): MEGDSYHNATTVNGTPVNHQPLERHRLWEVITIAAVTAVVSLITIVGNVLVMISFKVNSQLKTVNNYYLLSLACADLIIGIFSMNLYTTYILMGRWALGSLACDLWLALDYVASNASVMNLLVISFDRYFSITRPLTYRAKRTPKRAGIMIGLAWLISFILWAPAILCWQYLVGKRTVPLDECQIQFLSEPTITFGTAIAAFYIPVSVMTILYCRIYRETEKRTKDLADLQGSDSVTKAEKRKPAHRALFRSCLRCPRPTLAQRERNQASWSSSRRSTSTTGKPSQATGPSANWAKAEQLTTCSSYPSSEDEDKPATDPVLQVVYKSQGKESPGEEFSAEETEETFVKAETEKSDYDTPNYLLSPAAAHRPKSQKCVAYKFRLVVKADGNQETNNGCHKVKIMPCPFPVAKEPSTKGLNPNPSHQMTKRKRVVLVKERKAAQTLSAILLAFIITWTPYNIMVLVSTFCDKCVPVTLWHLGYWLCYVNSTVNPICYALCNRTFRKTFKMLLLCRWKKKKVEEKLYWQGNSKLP

[4] = Agonist activity at muscarinic M2 receptor in guinea pig atrium assessed as effect on inotropic activity; format: functional, Cavia porcellus, Cardiac atrium
Outline: (§2)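 Left atria in PSS at 30 °C, paced via platinum electrodes (1 ms, 1 Hz, 5-10 V). Inotropic force recorded isometrically after 2 h equilibration. A cumulative APE reference curve was obtained, then cumulative agonist curves. Responses are expressed as % of the control maximal response.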

[5] = Agonist activity at muscarinic M3 receptor in guinea pig ileum assessed as effect on tissue tension changes; format: functional, Cavia porcellus
Outline: (§3)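 Ileum tension changes recorded isotonically after 30 min equilibration. APE curves were run at 30 min intervals; the first was discarded and the second was taken as control. Cumulative agonist curves followed, with responses expressed as % of the control maximum. Parallel reference-only tissues served as sensitivity checks.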

[6] = target: Muscarinic acetylcholine receptor M3 (Homo sapiens, UniProt P20309); test: Displacement of [3H]NMS from human muscarinic M3 receptor expressed in CHO cells by liquid scintillation counter; format: cell-based
Muscarinic acetylcholine receptor M3, sequence (P20309 whole entry): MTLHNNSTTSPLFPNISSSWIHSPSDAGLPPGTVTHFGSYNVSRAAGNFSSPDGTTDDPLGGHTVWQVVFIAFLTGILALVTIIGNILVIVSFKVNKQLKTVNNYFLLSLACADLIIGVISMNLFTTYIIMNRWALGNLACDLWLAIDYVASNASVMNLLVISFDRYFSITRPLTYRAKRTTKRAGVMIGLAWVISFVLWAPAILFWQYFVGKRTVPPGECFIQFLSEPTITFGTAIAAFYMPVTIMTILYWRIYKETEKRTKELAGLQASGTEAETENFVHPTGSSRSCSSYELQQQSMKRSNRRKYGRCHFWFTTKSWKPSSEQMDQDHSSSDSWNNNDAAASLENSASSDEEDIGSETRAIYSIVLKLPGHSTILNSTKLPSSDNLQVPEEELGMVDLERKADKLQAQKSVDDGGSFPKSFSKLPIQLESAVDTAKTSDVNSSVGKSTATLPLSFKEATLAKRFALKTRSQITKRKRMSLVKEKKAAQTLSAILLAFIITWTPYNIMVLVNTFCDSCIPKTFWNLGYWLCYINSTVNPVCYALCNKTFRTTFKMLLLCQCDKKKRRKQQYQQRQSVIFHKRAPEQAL

Oryctolagus cuniculus = species: Oryctolagus cuniculus; test: Intrinsic activity at muscarinic M1/M4 receptor in New Zealanda white rabbit vas deferens assessed as effect on isometric tissue contraction relative to control; format: tissue-based
Outline: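 Vas deferens in solution with 10^-6 M yohimbine and 10^-8 M tripitramine at 30 °C, field-stimulated (0.1 ms, 2 Hz, 10-15 V). Contractions recorded isometrically after 1 h equilibration. A cumulative McN-A-343 reference curve was built, then cumulative curves to the test agonist. Responses are expressed as % of the control curve's maximum. Parallel reference-only tissues served as sensitivity checks.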

[7] = target: T4, Muscarinic acetylcholine receptor M4 (Homo sapiens, UniProt P08173); test: Displacement of [3H]NMS from human muscarinic M4 receptor expressed in CHO cells by liquid scintillation counter; format: cell-based; outline: as §1
T4 sequence (P08173 whole entry): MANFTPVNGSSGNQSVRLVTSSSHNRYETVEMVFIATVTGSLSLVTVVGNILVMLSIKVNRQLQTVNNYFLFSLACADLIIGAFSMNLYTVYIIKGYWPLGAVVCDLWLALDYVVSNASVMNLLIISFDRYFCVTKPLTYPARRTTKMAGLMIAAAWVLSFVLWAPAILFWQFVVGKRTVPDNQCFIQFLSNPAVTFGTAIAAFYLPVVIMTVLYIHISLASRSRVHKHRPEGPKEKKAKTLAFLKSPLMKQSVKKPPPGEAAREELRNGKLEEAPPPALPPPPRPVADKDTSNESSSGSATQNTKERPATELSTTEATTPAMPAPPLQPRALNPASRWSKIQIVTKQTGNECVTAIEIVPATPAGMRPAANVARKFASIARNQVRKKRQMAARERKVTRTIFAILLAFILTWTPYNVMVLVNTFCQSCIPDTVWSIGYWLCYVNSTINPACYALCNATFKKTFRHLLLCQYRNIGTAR

Cavia porcellus [8] = species: Cavia porcellus; test: Intrinsic activity at muscarinic M2 receptor in guinea pig atrium assessed as effect on inotropic activity relative to control; format: tissue-based; details: Cardiac atrium; outline: as §2
[9] = Antagonist activity at muscarinic M1/M4 receptor in guinea pig lung assessed as effect on tissue contraction; format: functional, Cavia porcellus
Cavia porcellus [10] = species: Cavia porcellus; test: Intrinsic activity at muscarinic M3 receptor in guinea pig ileum assessed as effect on tissue tension changes relative to control; format: tissue-based; outline: as §3
Cavia porcellus [11] = species: Cavia porcellus; test: Intrinsic activity at muscarinic M1/M4 receptor in guinea pig lung assessed as effect on tissue contraction relative to control
[12] = Antagonist activity at muscarinic M1/M4 receptor in New Zealanda white rabbit vas deferens assessed as effect on isometric tissue contraction; format: functional, Oryctolagus cuniculus
Outline: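 Rabbit vas deferens bathed at 30 °C with 10^-6 M yohimbine and 10^-8 M tripitramine to block α2-adrenoceptors and M2 receptors. Electrically stimulated with square-wave pulses (0.1 ms, 2 Hz, 10-15 V) and equilibrated 1 h. Isometric contractions recorded during a cumulative dose-response curve to McN-A-343. Responses are expressed as % of maximal control-curve response, with parallel reference-agonist-only tissues run.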

| Structure (SMILES) | Ki [1] [µM] | Ki [2] [µM] | Ki [3] [µM] | pD2 [4] | pD2 [5] | Ki [6] [µM] | Intrinsic activity (Oryctolagus cuniculus) | Ki [7] [µM] | Intrinsic activity (Cavia porcellus [8]) | pD2 [9] | Intrinsic activity (Cavia porcellus [10]) | pKb [9] | Intrinsic activity (Cavia porcellus [11]) | pKb [12] |
| --- | --- | --- | --- | --- | --- | --- | --- | --- | --- | --- | --- | --- | --- | --- |
| C[N+]1(C)CCC[C@@H]1c1ccco1.[I-] | 51.3 | 14.1 | 23.4 | 6.49 | 5.37 | 17.8 | 0.28 | 28.2 | 0.4 | <5 | 0.25 | – | – | – |
| Cc1ccc(C2CCCN2)o1 (racemic) | 38 | 4.27 | 19.1 | 6.66 | 5.57 | 18.2 | – | 51.3 | 1 | – | 0.97 | 5.51 | – | – |
| CN1CCC[C@@H]1c1ccco1 | 77.6 | 47.9 | 75.9 | 7.38 | 5.65 | 81.3 | 0.47 | 79.4 | 0.45 | – | 0.31 | <5 | – | – |
| c1coc([C@H]2CCCN2)c1 | 46.8 | 77.6 | 31.6 | – | – | 25.1 | – | 89.1 | – | – | – | – | – | – |
| Cc1ccc(C[N+](C)(C)C)o1 | 7.94 | 0.955 | 6.92 | – | – | 6.17 | – | 6.31 | – | – | – | – | – | – |
| C[N+](C)(C)CC#CCOC(=O)Nc1cccc(Cl)c1 | 1.95 | 3.24 | 3.8 | – | – | 2.4 | 1 | 9.12 | – | – | – | – | – | – |
| C[N+](C)(C)CCOC(N)=O.[Cl-] [CARBACHOL] | – | – | – | – | – | – | – | – | 1 | – | 1 | – | 1 | – |
| c1coc(C2CCCN2)c1 (racemic) | 178 | 29.5 | 16.6 | – | – | 11.5 | – | 87.1 | – | – | – | – | – | – |
| Cc1ccc([C@H]2CCCN2C)o1 | 44.7 | 19.5 | 31.6 | 6.4 | 4.93 | 28.8 | – | 58.9 | 0.32 | – | 0.22 | <5 | – | <5 |
| Cc1ccc([C@H]2CCC[N+]2(C)C)o1.[I-] | 13.8 | 2.69 | 9.55 | 7.66 | 7.1 | 7.76 | – | 13.8 | 0.44 | – | 0.26 | <5 | – | 5.67 |
| c1coc([C@@H]2CCCN2)c1 | 63.1 | 107 | 47.9 | – | – | 43.7 | – | 102 | – | – | – | – | – | – |
| C[N+]1(C)CCCC1c1ccco1.[I-] (racemic) | 5.25 | 3.72 | 3.16 | 6.65 | 5.65 | 2.75 | 0.26 | 6.46 | 0.38 | <5 | 0.19 | – | – | – |
| Cc1ccc(C2CCC[N+]2(C)C)o1.[I-] (racemic) | 7.41 | 1.91 | 4.68 | 7.55 | 7.25 | 6.92 | – | 4.37 | 0.33 | – | 0.28 | <5 | – | – |
| C[N+]1(C)CCC[C@H]1c1ccco1.[I-] | 30.9 | 7.41 | 20.9 | 7.19 | 5.77 | 21.4 | 0.21 | 21.4 | 0.3 | – | 0.41 | <5 | – | – |
